The test system of series [1] is Mus musculus. Kind of series: In vivo antitumor activity against sarcoma 180 infected mice was determined as treated versus control of tumor volume. The class given is functional. The method, boiled down: (§1)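 ddY mice given sarcoma 180 cells in the axillary region on day 0. Single iv dose on day 1. Tumor volume expressed as treated/control ratio. Optimal dose reported.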

Another series has as its system HeLa. Kind of series: In vitro antiproliferative activity against HeLa S3 cells. In kind it is functional, cell-based. The following applies: Homo sapiens. The method, boiled down:
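HeLa S3 cells precultured 24 h in 96-well plates, then exposed to compound for 72 h. Growth inhibition read on day 4 by neutral red dye uptake.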

The test system of series [2] is Mus musculus. Kind of series: Optimal dose for in vivo antitumor activity against sarcoma 180 infected mice. The class given is functional. The method, boiled down: as §1
Series [3] can be described thus: Half-life determined by HPLC ([…]). The class given is ADME. In outline:
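Stability read by HPLC at 330 nm. Compound at 20 μg/mL in pH 7 phosphate buffer/acetonitrile (4:1), 37 °C, half-life derived.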

The text below walks through data of ChEMBL document CHEMBL1132171, “Synthesis and antitumor activity of novel thioester derivatives of leinamycin” (J Med Chem, 1999).

pIC50: −log10 of the molar value.

The pIC50 is the IC50 on a negative log10 scale, so that one unit is a factor of ten. Lower therefore signals a large IC50. Usually half-life stands for the time needed for the level to fall by half in the phase considered.

Regarding `CC(=O)O[C@@H]1/C=C(\C)CC[C@]2([C@@](C)(O)C(=O)SCc3oc(=O)oc3C)CC(=O)N([C@H](C)c3nc(cs3)C=C/C=C/C1=O)[S+]2[O-]` (stereo not given in full), in the series on Mus musculus [1], the T/C was found to be 0.38. The pIC50 in the series on HeLa was 8.41. The compound further registered an OD in the series on Mus musculus [2] of 2 mg/kg. In addition, the half-life in series [3] is 24 h.
On the same counts, the results for `CCOC(=O)CSC(=O)[C@](C)(O)[C@@]12CC/C(C)=C/[C@@H](O)C(=O)/C=C/C=Cc3csc(n3)[C@@H](C)N(C(=O)C1)[S+]2[O-]` (stereo not given in full) are 0.98, 5.89, 16 mg/kg and greater than 24 h.
With `C/C1=C\[C@@H](O[C@H]2CCCCO2)C(=O)/C=C/C=C/c2csc(n2)[C@@H](C)N2C(=O)C[C@@]([C@@](C)(O)C(=O)SCc3oc(=O)oc3C)(CC1)[S+]2[O-]` (stereo not given in full), the T/C with Mus musculus [1] amounted to 0.63. This compound showed a negative-log IC50 (pIC50) in the series with HeLa of 8.62. The compound further came in with an OD in the series with Mus musculus [2] of 8 mg/kg. The half-life in series [3] was 30 h.
On the same counts, the results for `C/C1=C\[C@@H](O)C(=O)/C=C/C=Cc2csc(n2)[C@@H](C)N2C(=O)C[C@@]([C@@](C)(O)C(=O)SCc3oc(=O)oc3C)(CC1)[S+]2[O-]` (stereo not given in full) are 0.67, 8.34, 2 mg/kg and 16 h.
In the series on Mus musculus [1], `CSC(=O)[C@](C)(O)[C@@]12CC/C(C)=C/[C@@H](O)C(=O)/C=C/C=Cc3csc(n3)[C@@H](C)N(C(=O)C1)[S+]2[O-]` (stereo not given in full) registered a T/C of 0.94. For the same compound, the pIC50 in the series with HeLa is 6.08. For the same compound, the OD with Mus musculus [2] stood at 16 mg/kg. This compound also had a half-life in series [3] of 18 h.
In the series with Mus musculus [1], `C/C1=C\[C@@H](O)C(=O)/C=C/C=C\c2csc(n2)[C@@H](C)NC(=O)C[C@@]2(CC1)[S+]([O-])SC(=O)[C@]2(C)O` (stereo not given in full) [LEINAMYCIN] yielded a T/C of 0.49. The compound also showed an OD in the series on Mus musculus [2] of 2 mg/kg. The half-life in series [3] is 6 h.
The compound `C/C1=C\[C@@H](O[C@@H]2CCCCO2)C(=O)/C=C/C=C/c2csc(n2)[C@@H](C)N2C(=O)C[C@@]([C@@](C)(O)C(=O)SCc3oc(=O)oc3C)(CC1)[S+]2[O-]` (stereo not given in full) gave a T/C in the series with Mus musculus [1] of 0.26. Besides, the negative logarithm of the IC50 (pIC50) with HeLa is 9.17. In the series with Mus musculus [2], this compound gave an OD of 8 mg/kg. The half-life in series [3] is 30 h.
On the same counts, the results for `COC1(O[C@@H]2/C=C(\C)CC[C@]3([C@@](C)(O)C(=O)SCc4oc(=O)oc4C)CC(=O)N([C@H](C)c4nc(cs4)/C=C/C=C/C2=O)[S+]3[O-])CCOCC1` (stereo not given in full) are 0.25, 8.85, 8 mg/kg and 18 h.
On the same counts, the results for `COCO[C@@H]1/C=C(\C)CC[C@]2([C@@](C)(O)C(=O)SCc3oc(=O)oc3C)CC(=O)N([C@H](C)c3nc(cs3)C=C/C=C/C1=O)[S+]2[O-]` (stereo not given in full) are 0.58, 9.77, 2 mg/kg and 24 h.
